This is a sample that favours compounds with a hit; in the whole collection about 4.6% have one here.
TAAR1 antagonist – human TAAR1 antagonism | Q96RJ0 | CHO RD-HGA16 TAAR1, Fluo-8 calcium fluorescence, antagonist | inhibition, % at 3 µM | actives 1.5% (n = 360,000) | AID 624466;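 active = inhibition above a per-plate cutoff, the mean inhibition of test compounds on that plate plus 3 SD, cut at about 49% in these data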
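Test system – hTAAR1-expressing CHO RD-HGA16 cells, Gα16-coupled · Reagent – β-PEA at EC80 concentration, post-compound challenge · Compound dosing – 3 µM, single point · Timing – 140 s kinetic read after compound, 140 s after agonist · Detection – Fluo-8 intracellular calcium dye fluorescence, real-time kinetic reads · Control set – DMSO and EC80 PEA controls · Repeats – n of 1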
OX1R antag-1 – OX1R (human) antagonism; actives 1.8% (n = 330,000); O43613; inhibition, % at 6.6 µM; OX1R-expressing cells, FRET antagonist read-out; in the data active = inhibition mostly above about 38%, no sharp cut-off; inactive = mostly below about 40%
Target sequence (O43613 whole entry, looked up): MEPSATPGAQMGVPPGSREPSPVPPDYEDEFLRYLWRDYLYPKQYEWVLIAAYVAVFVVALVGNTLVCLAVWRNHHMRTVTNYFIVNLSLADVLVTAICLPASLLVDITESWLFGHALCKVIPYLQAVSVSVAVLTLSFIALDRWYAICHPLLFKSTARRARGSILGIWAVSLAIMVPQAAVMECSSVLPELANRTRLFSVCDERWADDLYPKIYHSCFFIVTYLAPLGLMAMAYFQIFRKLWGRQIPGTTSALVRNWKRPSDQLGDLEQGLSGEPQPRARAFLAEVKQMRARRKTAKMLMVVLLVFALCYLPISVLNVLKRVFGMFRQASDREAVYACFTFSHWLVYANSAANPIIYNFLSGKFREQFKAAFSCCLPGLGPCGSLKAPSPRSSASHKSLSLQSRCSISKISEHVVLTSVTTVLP
GPR7 antagonist – antagonists of human GPR7 (neuropeptides B/W receptor 1); GPR7-expressing cells, fluorescence antagonist assay; AID 1861; actives 1.1% (n = 290,000); inhibition, % at 4.4 µM; in the data active = inhibition above about 16%, passing the limit was not always enough;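 note: cells stimulated with the agonist NPW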
TAAR1 ag – agonists of human TAAR1; Q96RJ0; CHO RD-HGA16 TAAR1, Fluo-8 calcium fluorescence; vehicle wells 0%, saturating PEA agonist 100%; actives 0.99% (n = 360,000); activation, % at 3 µM;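 active = activation above the mean activation of all test compounds in the run plus 3 SD, cut at about 38% in these data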
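Signal – calcium-sensitive Fluo-8 signal, excitation 470-495, emission 515-575 nm · System – RD-HGA16 (CHO) cells co-expressing Gα16 and hTAAR1 · Incubation – 17-24 h seeding, 75 min 37 °C dye, 30 min RT · Compound dosing – 3 µM single concentration · Repeats – no replicates (n 1)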
CHO parental Ca – signal in parental CHO cells, OX1R antagonist counter-screen; parental CHO-K1, ATP-induced calcium, Fluo-8 fluorescence; inhibition, % at 5.6 µM; actives 0.63% (n = 330,000); AID 463079;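 active = inhibition above that plate's mean sample inhibition plus 3 SD, cut at about 26% in these data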
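Material: parental CHO cells / Compound: single nominal dose of 5.6 µM per compound / Signal: Fluo-8 fluorescence / Replicates: singlicate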
OX1R antag-2 – antagonists of human orexin 1 receptor. O43613. CHO/OX1R cells, Fluo-8 calcium fluorescence, orexin A. inhibition, % at 5 µM. actives 0.43% (n = 330,000). AID 434989;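 active = inhibition above its plate's threshold, mean inhibition of all tested compounds on the plate plus 3 SD, cut at about 37% in these data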
GPR7 antag conf – confirmation of human GPR7 antagonists; GPR7-expressing cells, calcium fluorescence antagonist mode; actives 52% (n = 2,400); shares compounds with GPR7 antagonist; inhibition, % at 4.4 µM; AID 1952; in the data active = inhibition above about 24%;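 note: stimulated with the GPR7 agonist NPW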
MCHR1 antagonist – antagonizes human MCHR1, a GPR7 antagonist counter-screen; shares compounds with GPR7 antagonist; MCHR1-expressing cells, fluorescence antagonist assay; inhibition, % at 4.4 µM; actives 62% (n = 2,400); in the data active = inhibition above about 22%
A number is an active result.

Screening COc1ccc(S(N)(=O)=O)cc1C(=O)NNC(=O)C1COc2ccccc2O1 (centres undefined) returned TAAR1 antagonist inactive, OX1R antag-1 inactive, TAAR1 ag inactive, CHO parental Ca inactive and OX1R antag-2 inactive.
CCOC(=O)c1ccc(NC(=O)C2C3C=CC(C3)C2C(=O)O)cc1 (centres undefined) was read as TAAR1 antagonist inactive, OX1R antag-1 inactive, GPR7 antagonist inactive, TAAR1 ag inactive, CHO parental Ca inactive and OX1R antag-2 inactive.
Screening Cc1c(CN2CCC(n3nccc3NC(=O)C3CCOC3)CC2)[nH]c2ccccc12 (centres undefined) returned TAAR1 antagonist inactive, GPR7 antagonist inactive and TAAR1 ag inactive.
For COc1ccc(CN2CCN(CC(O)Cn3c4ccccc4c4ccccc43)CC2)cc1 (centres undefined) the results were TAAR1 antagonist inactive, OX1R antag-1 inactive, GPR7 antagonist 23, TAAR1 ag inactive, CHO parental Ca inactive, OX1R antag-2 inactive, GPR7 antag conf 47 and MCHR1 antagonist 68.
`COc1ccc(Nc2sc(C(=O)Nc3cccc(Cl)c3)c(N)c2C(=O)Nc2ccccc2OC)cc1` gave OX1R antag-1 inactive, GPR7 antagonist 50.3, CHO parental Ca 47.5, OX1R antag-2 50.7, GPR7 antag conf 77.4 and MCHR1 antagonist 86.0.
For O=C(NCCc1c[nH]c2ccccc12)c1ccc(-n2cnnn2)cc1 the results were TAAR1 antagonist inactive, OX1R antag-1 inactive, GPR7 antagonist inactive, TAAR1 ag inactive, CHO parental Ca inactive and OX1R antag-2 inactive.
For COc1ccc(N(C)S(=O)(=O)c2cccc(C(=O)NC3CCCC3)c2)cc1 the results were TAAR1 antagonist inactive, OX1R antag-1 inactive, GPR7 antagonist 39.0, TAAR1 ag inactive, CHO parental Ca inactive, OX1R antag-2 inactive, GPR7 antag conf 43.3 and MCHR1 antagonist 23.6.
`C(=C\c1ccccc1)/CN1CCN(C(c2cc3ccccc3o2)c2nnnn2Cc2ccccc2)CC1` (centres undefined) gave TAAR1 antagonist inactive and TAAR1 ag inactive.
For C#CCOCCOCCOCCNc1nc(N2CCN(C(=O)[C@H](CCCN=C(N)N)n3cc(C(N)[C@@H](C)CC)nn3)CC2)nc(N2CCN(C(=O)[C@H](CCC(=O)O)n3cc([C@@H](N)CCCCN)nn3)CC2)n1 (some centres undefined) the results were TAAR1 antagonist inactive, OX1R antag-1 inactive, TAAR1 ag inactive, CHO parental Ca inactive and OX1R antag-2 inactive.
For CC(=O)c1ccc(N2CCN(C(=O)Cc3ccccc3)CC2)c(F)c1 the results were TAAR1 antagonist inactive, OX1R antag-1 inactive, GPR7 antagonist 44.7, TAAR1 ag inactive, CHO parental Ca inactive, OX1R antag-2 inactive, GPR7 antag conf inactive and MCHR1 antagonist inactive.
For O=C(Nc1ccc(Cl)cc1)C1Cc2c(-c3cccc(F)c3)ccnc2O1 (centres undefined) the results were TAAR1 antagonist inactive and TAAR1 ag inactive.
Screening CN(C)C1=NC[C@H](Cc2ccccc2)N1CCC1CCCC1 returned TAAR1 antagonist inactive, OX1R antag-1 inactive, TAAR1 ag inactive, CHO parental Ca inactive and OX1R antag-2 inactive.
For CCOC(=O)[C@]12CCC=C1N(Cc1ccc(Cl)cc1Cl)C(=O)[C@H](CC(=O)NCCCOC)C2 the results were TAAR1 antagonist inactive and TAAR1 ag inactive.
For O=C(NCc1cccc(Cl)c1)c1ccc(-c2csnn2)cc1 the results were TAAR1 antagonist inactive, OX1R antag-1 inactive, GPR7 antagonist 24.9, TAAR1 ag inactive, CHO parental Ca inactive, OX1R antag-2 inactive, GPR7 antag conf inactive and MCHR1 antagonist inactive.
Screening Cc1ccc(-c2c(NCCc3ccccc3)c(=O)c2=O)cc1 returned TAAR1 antagonist inactive, OX1R antag-1 inactive, GPR7 antagonist inactive, TAAR1 ag inactive, CHO parental Ca inactive and OX1R antag-2 inactive.
O=C(Nc1ccsc1C(=O)O)c1ccc(Cl)cc1 was read as TAAR1 antagonist inactive, OX1R antag-1 inactive, GPR7 antagonist 46, TAAR1 ag inactive, CHO parental Ca inactive, OX1R antag-2 inactive, GPR7 antag conf inactive and MCHR1 antagonist inactive.
For CC(=O)c1ccccc1OCCOc1ccccc1C(C)=O the results were TAAR1 antagonist inactive, OX1R antag-1 inactive, GPR7 antagonist inactive, TAAR1 ag inactive, CHO parental Ca inactive and OX1R antag-2 inactive.
Screening Cc1cccc(NC(=O)c2cc(S(=O)(=O)N3CCCCC3)c[nH]2)c1 returned TAAR1 antagonist inactive and TAAR1 ag inactive.
For CC1CN(c2ccc([N+](=O)[O-])c(NCCOc3ccc(Cl)cc3)c2)CC(C)N1 (centres undefined) the results were TAAR1 antagonist inactive, GPR7 antagonist 37.5, TAAR1 ag inactive, GPR7 antag conf 62.4 and MCHR1 antagonist 68.9.
`COc1ccc(NC(=O)CSc2n[nH]c(C)c2[N+](=O)[O-])cc1` gave TAAR1 antagonist inactive, OX1R antag-1 inactive, GPR7 antagonist 22.3, TAAR1 ag inactive, CHO parental Ca inactive, OX1R antag-2 inactive, GPR7 antag conf inactive and MCHR1 antagonist inactive.
For COc1ccc(Cc2ccccc2C(=O)O)cc1 the results were TAAR1 antagonist inactive and TAAR1 ag inactive.
For Cc1cccc(CS(=O)(=O)c2ncc(Cl)c(C(=O)Nc3c(C)cccc3C)n2)c1 the results were TAAR1 antagonist inactive, OX1R antag-1 88.8, GPR7 antagonist 50.6, TAAR1 ag inactive, CHO parental Ca inactive, OX1R antag-2 76.9, GPR7 antag conf 58.0 and MCHR1 antagonist 97.4.
`O=C(NC1CCCC1)C1C(c2ccc(C(F)(F)F)cc2)=Nc2ccccc2N1C(=O)c1cc2ccccc2[nH]1` (centres undefined) gave TAAR1 antagonist inactive and TAAR1 ag inactive.
`Cc1cccc2cc3c(nc12)SC(=NCC1CCCO1)N(Cc1ccco1)C3` (centres undefined) gave OX1R antag-1 inactive, GPR7 antagonist 22.5, CHO parental Ca inactive, OX1R antag-2 inactive, GPR7 antag conf inactive and MCHR1 antagonist 60.2.
O=C(/C=C/c1ccc([N+](=O)[O-])s1)N1CCN(c2ccccc2)CC1 was read as TAAR1 antagonist inactive, OX1R antag-1 inactive, GPR7 antagonist 26, TAAR1 ag inactive, CHO parental Ca inactive, OX1R antag-2 inactive, GPR7 antag conf inactive and MCHR1 antagonist inactive.

Bioassay records: PubChem, The Scripps Research Institute Molecular Screening Center
